From PubChem BioAssay
An excerpt weighted towards active compounds, which were near 1.8% of everything screened.
FLuc inhib CS: firefly luciferase enzyme inhibitors, primary screen, artefact control for luciferase-based inhibitor screens, biochemical, luminescence, ATPLite | Luciferin 4-monooxygenase (Photinus pyralis), P08659 | 10 min | inhibition, % at 10 µM | 200,000 compounds, 1.5% hits | AID 1006, 2008;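 active means inhibition above about 50% when tested at 10 µM, limit read from the data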
Target sequence (P08659 whole entry, looked up): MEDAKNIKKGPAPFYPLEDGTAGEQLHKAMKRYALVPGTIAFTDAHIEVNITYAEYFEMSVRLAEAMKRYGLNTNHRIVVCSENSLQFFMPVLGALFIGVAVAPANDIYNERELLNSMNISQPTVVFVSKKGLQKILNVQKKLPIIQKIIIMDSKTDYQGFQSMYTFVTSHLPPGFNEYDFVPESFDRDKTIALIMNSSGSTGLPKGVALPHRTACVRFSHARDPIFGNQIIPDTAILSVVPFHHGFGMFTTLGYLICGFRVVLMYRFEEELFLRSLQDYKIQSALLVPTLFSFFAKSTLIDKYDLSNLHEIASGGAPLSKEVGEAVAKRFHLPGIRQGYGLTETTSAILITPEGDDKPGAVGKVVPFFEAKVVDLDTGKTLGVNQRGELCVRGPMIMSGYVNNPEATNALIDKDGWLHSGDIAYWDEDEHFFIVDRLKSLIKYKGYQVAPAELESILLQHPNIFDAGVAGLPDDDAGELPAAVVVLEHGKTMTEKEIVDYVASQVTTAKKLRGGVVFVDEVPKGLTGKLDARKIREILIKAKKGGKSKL
beta cell repl: inducers of MIN6 beta-cell proliferation, primary screen, ATP luminescence, uHTS; proliferation, % at 10 µM; MIN6 cells proliferation, ATPlite luminescence, 48 h; cells starved in 0.2% serum; 100% = growth in 10% serum; 330,000 compounds, 0.29% hits;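 active means compounds whose signal lies at least 3.5 SD above the mean of all wells on their plate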
C8 TRAIL sens: viability loss with TRAIL in NB7+C8 cells, primary screen, TRAIL sensitizer project, cell-based, ATPlite luminescence | 360,000 compounds, 1% hits | AID 624354, 2012 | inhibition (viability loss, TRAIL sensitization), % at 10 µM;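 active means compounds causing at least 50% loss of cell viability in the single-dose screen, relative to plate controls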
hiPSC survival: enhancers of single-cell hiPSC survival, primary screen, ATPlite luminescence; 100% = ROCK inhibitor wells, 0% = DMSO; survival enhancement, % at 20 µM; 360,000 compounds, 0.044% hits; AID 602274, 2012; in the data active means survival enhancement above about 18%;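 further: cells exposed to compounds for 16 hours before the ATP read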
FLuc stim CS: FLuc activators, initial screening, artefact control for FLuc-dependent activation tests, biochemical, ATPlite luminescence; Luciferin 4-monooxygenase (Photinus pyralis), P08659; ATPlite luciferase biochemical, 10 min; 0 = ATP-free wells, 1 = DMSO control; activation factor at 10 µM; 200,000 tested, under 10 active;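 active means luciferase activation factor, scaled between plate controls, of at least 2 with compound at 10 µM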
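Material: luciferase plus luciferin reagent, cell-free. Medium: PBS buffer for ATP. Also added: ATP substrate, dispensed from a 10.24 µM working solution in PBS. Doses: test compounds dosed from 2 mM stocks in 100% DMSO. Incubation: 10 min post-reagent at room temperature. Technique: light output (luminescence). Read-out basis: luminescence gain marking luciferase activators.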
PPC-1+TRAIL kill: compounds killing PPC-1 cancer cells with TRAIL present, primary screen, TRAIL potentiator project, ATPLite luminescence, uHTS. cell killing (% activity), % at 4 µM or 5 µM. 220,000 compounds, 0.41% hits. AID 1443, 2008. PPC-1 cells + TRAIL, ATPLite viability luminescence;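 active means cell killing above 50% in the first pass at 4 µM, then a duplicate retest at 5 µM averaging 50% or more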
PPC-1 tox: cytotoxicity in PPC-1 cells, confirmation, cytotoxicity control for TRAIL apoptosis potentiator project, cell-based, ATP content luminescence; shares compounds with PPC-1+TRAIL kill; PPC-1 viability, ATPlite luminescence, overnight; cytotoxicity, % at 5 µM; 1,200 compounds, 50% hits; AID 1447, 2008;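 active means reconfirmed compounds whose average cytotoxicity reaches 50% or more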
Of the large screens only hits and unclear results are named; the others gave an inactive call (follow-up assays come after a bar, where shown).

CC(C)c1ccc(/C=N/NC(=O)c2ccccn2)cc1	C8 TRAIL sens 81.0, PPC-1+TRAIL kill 68.7 (no result: FLuc inhib CS, FLuc stim CS) | PPC-1 tox 66.3
CC(O)CC(C)O (centres undefined)	none (no result: FLuc inhib CS, FLuc stim CS, PPC-1+TRAIL kill)
Cc1noc(C)c1C(=O)N(C)CC(=O)Nc1ccc(F)c(F)c1F	none (no result: FLuc inhib CS, FLuc stim CS, PPC-1+TRAIL kill)
CC(C)c1ccc2oc(-c3ccc(N)cc3)nc2c1	FLuc inhib CS 88.5, C8 TRAIL sens 80.3, PPC-1+TRAIL kill 68.5 | PPC-1 tox 72.5
Cc1cnc(NC(=O)c2cc3c(s2)CCCC3)s1	FLuc inhib CS 93, C8 TRAIL sens 92, PPC-1+TRAIL kill 72 | PPC-1 tox 70
Cc1cc(F)ccc1S(=O)(=O)Nc1ccc(O)c(Sc2ncn[nH]2)c1	none (no result: FLuc inhib CS, FLuc stim CS, PPC-1+TRAIL kill)
O=C(NCc1cccs1)c1cccc2c(-c3cccnc3)coc12	none (no result: FLuc inhib CS, beta cell repl, FLuc stim CS, PPC-1+TRAIL kill)
CCOc1ccc(-n2c(SC)nc3c(c2=O)SCC3)cc1	none | PPC-1 tox inactive
COc1cc(N/N=C/c2ccc(N(C)C)cc2)ncn1	FLuc inhib CS 86, C8 TRAIL sens 77, PPC-1+TRAIL kill 69 | PPC-1 tox 69
CCOC(=O)[C@]12CCCC=C1N(Cc1ccccc1)C(=O)[C@H](CC(=O)N1CCOCC1)C2	none (no result: FLuc inhib CS, beta cell repl, hiPSC survival, FLuc stim CS, PPC-1+TRAIL kill)
Cc1ccc(CNC(=O)C2(C)Oc3ccccc3NC2=O)cc1 (centres undefined)	none | PPC-1 tox inactive
CN(C)c1cccc(C(=O)N/N=C/c2ccccc2F)c1	FLuc inhib CS 95, C8 TRAIL sens 79, PPC-1+TRAIL kill 62 | PPC-1 tox 59
CN(C)S(=O)(=O)c1ccc(C(=O)Nc2nc3ccccc3[nH]2)cc1	none
COc1ccc(O)c(C(=O)CC(=O)c2ccccc2)c1	PPC-1+TRAIL kill 60.2 (no result: C8 TRAIL sens, hiPSC survival) | PPC-1 tox 57.9
CN(C)CCNC(=O)Cn1nc(C(F)F)cc1C1CC1	none | PPC-1 tox inactive
O=C1C=C(Nc2ccccc2)C(=O)c2ccccc21	none | PPC-1 tox inactive
CCOc1ccc(C(=O)NC(C)CCc2ccccc2)cc1 (centres undefined)	none (no result: FLuc inhib CS, FLuc stim CS, PPC-1+TRAIL kill)
COc1ccc(CNC(=O)c2noc3c2CCCCC3)cc1	none | PPC-1 tox inactive
CN(C)c1ccc(/C=C2\SC(=O)N(CCc3nnc(N)s3)C2=O)cc1	C8 TRAIL sens 81, PPC-1+TRAIL kill 65 (no result: FLuc inhib CS, FLuc stim CS) | PPC-1 tox 68
CCOc1ccc(S(=O)(=O)N(C)c2ccc(OCC(=O)Nc3nccs3)cc2)cc1	none
O=C(/C=C/Nc1ccccc1Br)c1ccccn1	FLuc inhib CS 97, C8 TRAIL sens 93, PPC-1+TRAIL kill 92 | PPC-1 tox 93
COc1ccc(C)cc1Nc1nc(N)c2ccccc2n1	none (no result: FLuc inhib CS, FLuc stim CS, PPC-1+TRAIL kill)
CC(=O)Nc1ccc(N/C=C/C(=O)c2ccc(C)o2)cc1	none
O=C(/C=C\Nc1ccccn1)c1ccccc1	FLuc inhib CS 89, C8 TRAIL sens 56, PPC-1+TRAIL kill 55 | PPC-1 tox 54
Cc1ccc(-c2nc(N/N=C/c3ccncc3)c3ccccc3n2)cc1	FLuc inhib CS 98, C8 TRAIL sens 92, PPC-1+TRAIL kill 98 | PPC-1 tox 98
Cc1oc(-c2ccc3c(c2)OCCO3)cc1C(=O)NCC(=O)O	none (no result: PPC-1+TRAIL kill)
COC(=O)C[C@@H]1C=C[C@H](NS(=O)(=O)c2cccc(F)c2)[C@@H](CO)O1	none (no result: FLuc inhib CS, beta cell repl, hiPSC survival, FLuc stim CS, PPC-1+TRAIL kill)
Cc1nn(-c2nc3ccccc3[nH]2)c(=O)c2ccccc12	FLuc inhib CS 97.2, C8 TRAIL sens 96.3, PPC-1+TRAIL kill 97.3 (no result: beta cell repl) | PPC-1 tox 97.0
N#CC1=C(N)Oc2n[nH]c(-c3cccs3)c2C1c1ccoc1 (centres undefined)	none | PPC-1 tox inactive
COc1ccc(C(=O)Nc2ccccc2C(=O)O)cc1NC(=O)C(c1ccccc1)c1ccccc1	none (no result: FLuc inhib CS, FLuc stim CS)
Cc1csc2nc(O)c(C(=O)NC3CCCCC3C)c(=O)n12 (centres undefined)	none (no result: FLuc inhib CS, FLuc stim CS, PPC-1+TRAIL kill)
COc1ccc(-c2nc(CCl)cs2)cc1	none | PPC-1 tox inactive
C/C(=N\NC(=O)COc1ccc(C(C)(C)C)cc1)c1cc2ccccc2o1	FLuc inhib CS 94, C8 TRAIL sens 84, PPC-1+TRAIL kill 77 | PPC-1 tox 77
CC(=O)N1CCN(C(=O)COc2ccccc2C(=O)Nc2ccccc2)CC1	none | PPC-1 tox inactive
CCc1ccc(-c2ccc(SCC(=O)NCC3CCCO3)nn2)cc1 (centres undefined)	FLuc inhib CS 80, C8 TRAIL sens 59 | PPC-1 tox inactive
Cc1cc(C(=O)Nc2ccc(Cl)cc2)n(-c2ccccc2)n1	none (no result: FLuc inhib CS, FLuc stim CS, PPC-1+TRAIL kill)
COc1cccc(C(=O)COC(=O)COc2c(C)cc(C)cc2C)c1	none (no result: FLuc inhib CS, FLuc stim CS, PPC-1+TRAIL kill)
OCc1ccc(-c2cncc3nccn23)cc1	none (no result: FLuc inhib CS, beta cell repl, FLuc stim CS, PPC-1+TRAIL kill)
Cc1ccc(CNc2nc3ccccc3s2)s1	FLuc inhib CS 90, C8 TRAIL sens 78, PPC-1+TRAIL kill 75 | PPC-1 tox 75
CCNc1nn2ccccc2c1/C=C(\C#N)C(=O)OCC	none (no result: FLuc inhib CS, FLuc stim CS)
Nc1nnnn1/N=C/c1cccc(OCc2ccccc2Cl)c1	none
Cc1ccc(/C=N/Nc2nnc(Cl)c3ccccc23)cc1	FLuc inhib CS 94, C8 TRAIL sens 86, PPC-1+TRAIL kill 78 | PPC-1 tox 78
CC(C)/C=C/C(=O)N1CCC(N2CCC(C(=O)NCC3CCCO3)CC2)CC1 (centres undefined)	none (no result: FLuc inhib CS, beta cell repl, FLuc stim CS, PPC-1+TRAIL kill)
O=C(N/N=C/c1ccc(N2CCOCC2)cc1)c1ccccn1	none (no result: FLuc inhib CS, FLuc stim CS)
COc1cccc(CNc2cccc3cccnc23)c1O	none | PPC-1 tox inactive
CC1CCN(C(=O)c2ccc3c(c2)OCO3)CC1	none (no result: FLuc inhib CS, FLuc stim CS, PPC-1+TRAIL kill)
CC(C)[C@@H](CO)NC(=O)c1ccc2c3n(nc2c1)-c1ccccc1CO3	C8 TRAIL sens 71, PPC-1+TRAIL kill 71 (no result: FLuc inhib CS, FLuc stim CS) | PPC-1 tox 69
COc1cc(CC(=O)OCC(=O)c2ccc[nH]2)cc(OC)c1OC	none (no result: FLuc inhib CS, FLuc stim CS, PPC-1+TRAIL kill)
c1ccc2sc(NN=C3CCCCCC3)nc2c1	FLuc inhib CS 89, C8 TRAIL sens 66, PPC-1+TRAIL kill 61 | PPC-1 tox 64
CN(C)S(=O)(=O)c1ccc(-c2ccccc2)cc1	none | PPC-1 tox inactive
COc1ccc(-c2cc(C(=O)Nc3c(C)n(C)n(-c4ccccc4)c3=O)c3ccccc3n2)cc1	none (no result: FLuc inhib CS, FLuc stim CS, PPC-1+TRAIL kill)
COc1cc(-c2[nH]nc3c2C(c2ccoc2)C(C#N)=C(N)O3)cc(OC)c1OC (centres undefined)	none | PPC-1 tox inactive
CC(c1ccco1)N(C(=O)COc1ccc(Cl)cc1Cl)c1ccccn1 (centres undefined)	C8 TRAIL sens 57 | PPC-1 tox inactive
O=C(COc1ncnc2ccccc12)Nc1ccc(S(=O)(=O)N2CCOCC2)cc1	none (no result: FLuc inhib CS, FLuc stim CS)
CCOc1ccc(C(=O)CN2C(=O)NC3(CCCc4ccccc43)C2=O)cc1 (centres undefined)	none (no result: FLuc inhib CS, beta cell repl, FLuc stim CS, PPC-1+TRAIL kill)
